According to ChEMBL document CHEMBL2331435, “Structure-activity relationship study of vitamin k derivatives yields highly potent neuroprotective agents” (J Med Chem, 2013):
Active and inactive are the calls of the source.

Tests used:
Mus musculus [1] = assay: Toxicity in BALB/cByJ mouse assessed as biochemical parameters at 50 mg/kg, ip daily for 3 weeks measured 2 hrs after final injection; assay type: organism-based; parameters: dose 50 mg/kg, route intraperitoneal; conditions: in vivo
Mus musculus [2] = assay: Toxicity in BALB/cByJ mouse assessed as outward signs of distress at 50 mg/kg, ip daily for 3 weeks measured 2 hrs after final injection; assay type: organism-based; parameters: dose 50 mg/kg, route intraperitoneal; conditions: in vivo
Mus musculus [3] = assay: Toxicity in BALB/cByJ mouse assessed as outward signs of pain at 50 mg/kg, ip daily for 3 weeks measured 2 hrs after final injection; assay type: organism-based; parameters: dose 50 mg/kg, route intraperitoneal; conditions: in vivo
[4] = molecular target: T1, Serine/threonine-protein phosphatase PGAM5, mitochondrial (Mus musculus) (UniProt Q8BX10); assay: Inhibition of glutamate-induced increase in lower band of PGAM5 in mouse HT22 cells at 125 nM after 16 hrs by Western blotting analysis; assay type: cell-based; conditions: HT-22
T1 sequence (whole entry): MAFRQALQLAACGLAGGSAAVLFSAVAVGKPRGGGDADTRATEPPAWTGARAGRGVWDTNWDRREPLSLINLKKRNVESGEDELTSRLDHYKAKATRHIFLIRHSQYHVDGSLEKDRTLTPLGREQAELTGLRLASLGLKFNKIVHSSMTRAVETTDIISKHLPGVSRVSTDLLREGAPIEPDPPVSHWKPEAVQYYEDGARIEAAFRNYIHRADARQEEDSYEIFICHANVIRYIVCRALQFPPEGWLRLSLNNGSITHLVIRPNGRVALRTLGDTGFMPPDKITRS
Procedure, shortened: (§1)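 HT22 cells were treated with 10 mM glutamate plus compound for 16 h, harvested, and lysed in low-salt buffer (50 mM Tris-HCl pH 7.4, 150 mM NaCl, 10% glycerol, Triton X-100, protease/phosphatase inhibitors) for 30 min with a brief sonication. Lysates were run on 4–12% gels and immunoblotted for phospho-Drp1 Ser637, total Drp1, PGAM5, actin and α-tubulin, then analyzed by densitometry.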

[5] = molecular target: Dynamin-1-like protein (Mus musculus) (UniProt Q8K1M6); assay: Inhibition of glutamate-induced decrease in DRP1 phosphorylation at serine 637 in mouse HT22 cells at 125 nM after 16 hrs by Western blotting analysis; assay type: cell-based; conditions: HT-22; procedure, shortened: as §1
HT-22 [6] = assay: Neuroprotective activity in mouse HT22 cells assessed as prevention from tBuOOH-induced oxidative cell death after 3 hrs by MTS assay; assay type: functional, cell-based
Procedure, shortened: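 HT22 cells were seeded at 5.0 × 10^3 per well and cultured overnight, then exposed to 50 μM t-BuOOH (final) plus compound for 3 h. Medium was removed, cells were washed with HBSS and returned to normal medium. MTS was added 24 h after initial treatment, absorbance was read at 490 nm after 2 h, and viability was expressed as percent of untreated cells.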

HT-22 [7] = assay: Antioxidant activity in mouse HT22 cells assessed as upregulation of NQO1 protein expression 8 hrs by Western blotting analysis; assay type: functional, cell-based
HT-22 [8] = assay: Antioxidant activity in mouse HT22 cells assessed as upregulation of HO1 protein expression 8 hrs by Western blotting analysis; assay type: functional, cell-based
HT-22 [9] = assay: Neuroprotective activity in mouse HT22 cells assessed as reduction of glutamate-induced mitochondrial fragmentation at 250 nM after 8 hrs by Mitotracker DR staining-based fluorescence microscopic analysis; assay type: functional, cell-based
Procedure, shortened: (§2)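 HT22 cells were given 10 mM glutamate plus compound for 8 h, then co-stained with MitoSOX Red (5 μM final) and Mitotracker Deep Red (10 nM final) for 20 min. Cells were washed twice with HBSS and imaged live by fluorescence microscopy in HBSS.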

HT-22 [10] = assay: Neuroprotective activity in mouse HT22 cells assessed as reduction of glutamate-induced mitochondrial superoxide generation at 250 nM after 8 hrs by MitoSOX RED staining-based fluorescence microscopic analysis; assay type: functional, cell-based; procedure, shortened: as §2
HT-22 [11] = assay: Antioxidant activity in mouse HT22 cells assessed as upregulation of NQO1 gene expression at 250 nM after 16 hrs by qRT-PCR analysis in the absence of glutamate; assay type: functional, cell-based
Procedure, shortened: (§3)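 HT22 cells were seeded at 3.0 × 10^5 per well and cultured overnight, then treated with or without 10 mM glutamate plus compound (DMSO stock) for 16 h. Cells were trypsinized and washed in cold Ca/Mg-free HBSS. HO-1 and NQO-1 mRNA were measured by qRT-PCR with β2-microglobulin as reference gene, and fold change was calculated by the Livak method.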

HT-22 [12] = assay: Antioxidant activity in mouse HT22 cells assessed as upregulation of HO1 gene expression at 250 nM after 16 hrs by qRT-PCR analysis in the absence of glutamate; assay type: functional, cell-based; procedure, shortened: as §3
HT-22 [13] = assay: Antioxidant activity in mouse HT22 cells assessed as reduction in glutamate-induced upregulation of HO1 gene expression at 250 nM after 16 hrs by qRT-PCR analysis relative to untreated control; assay type: functional, cell-based; procedure, shortened: as §3
HT-22 [14] = assay: Antioxidant activity in mouse HT22 cells assessed as reduction in glutamate-induced upregulation of NQO1 gene expression at 250 nM after 16 hrs by qRT-PCR analysis relative to glutamate-treated control; assay type: functional, cell-based; procedure, shortened: as §3
[15] = test system: Radical scavenging activity; assay: Antioxidant activity assessed as DPPH free radical scavenging activity at 20 uM; assay type: functional
Procedure, shortened: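 Test agents at 20 μM final, added to 100 μM DPPH in methanol; absorbance at 517 nm monitored immediately for 10 min. Trolox and ascorbic acid served as positive controls, and the rate of absorbance loss was taken as antioxidant potency.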

HT-22 [16] = assay: Antioxidant activity in mouse HT22 cells assessed as prevention of glutamate-induced intracellular accumulation of free radicals at 250 nM after 8 hrs by spectrofluorometric analysis; assay type: functional, cell-based
Procedure, shortened: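 HT22 cells were seeded at 5.0 × 10^3 per well and cultured overnight, then given 10 mM glutamate plus compound for 8 h. Rho123 was added at 5 μM final for 20 min, cells were washed twice with HBSS, and oxidized Rho123 fluorescence was read at 500 nm excitation and 536 nm emission.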

HT-22 [17] = assay: Ratio of VK2 IC50 to 2-((4-Chlorobenzyl)amino)naphthalene-1,4-dione IC50 for prevention from glutamate-induced oxidative cell death in mouse HT22 cells; assay type: functional
[18] = Neurotoxicity in mouse HT22 cells assessed as cell viability after 24 hrs by MTS assay; assay type: toxicity, cell-based, HT-22; conditions: read-out: TC50
Procedure, shortened: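 HT22 cells were seeded at 5.0 × 10^3 per well, cultured overnight, and treated with a range of compound concentrations without glutamate for 24 h. MTS was added for 2 h and absorbance read at 490 nm. Viability was expressed as percent of untreated cells, and TC50 was fit from titration curves (7- or 12-point, n = 3–4).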

[19] = Therapeutic index, ratio of cytotoxic TC50 for mouse HT22 cells to neuroprotective PD50 for mouse HT22 cells; assay type: cell-based, HT-22; conditions: read-out: TI
HT-22 [20] = assay: Neuroprotective activity in mouse HT22 cells assessed as prevention from glutamate-induced oxidative cell death by MTS assay; assay type: functional
Procedure, shortened: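 HT22 cells grown in high-glucose DMEM with 10% FBS and antibiotic-antimycotic at 37°C, 5% CO2. Seeded at 5.0 × 10^3 cells/well overnight, then given 10 mM glutamate (final) plus compound from DMSO stock. MTS added 24 h after treatment, 2 h at 37°C, A490 read. Viability taken as % of untreated cells. PC50 from 12-point titrations; experiments repeated at least four times.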

HT-22 [21] = assay: Antioxidant activity in mouse HT22 cells assessed as reduction in glutamate-induced upregulation of HO1 gene expression at 250 nM after 16 hrs by qRT-PCR analysis relative to glutamate-treated control; assay type: functional, cell-based; procedure, shortened: as §3
Mus musculus [22] = assay: Toxicity in BALB/cByJ mouse assessed as weight loss at 50 mg/kg, ip daily for 3 weeks measured 2 hrs after final injection; assay type: organism-based; parameters: dose 50 mg/kg, route intraperitoneal; conditions: in vivo

Sequence of Dynamin-1-like protein (Mus musculus) (Q8K1M6 whole entry): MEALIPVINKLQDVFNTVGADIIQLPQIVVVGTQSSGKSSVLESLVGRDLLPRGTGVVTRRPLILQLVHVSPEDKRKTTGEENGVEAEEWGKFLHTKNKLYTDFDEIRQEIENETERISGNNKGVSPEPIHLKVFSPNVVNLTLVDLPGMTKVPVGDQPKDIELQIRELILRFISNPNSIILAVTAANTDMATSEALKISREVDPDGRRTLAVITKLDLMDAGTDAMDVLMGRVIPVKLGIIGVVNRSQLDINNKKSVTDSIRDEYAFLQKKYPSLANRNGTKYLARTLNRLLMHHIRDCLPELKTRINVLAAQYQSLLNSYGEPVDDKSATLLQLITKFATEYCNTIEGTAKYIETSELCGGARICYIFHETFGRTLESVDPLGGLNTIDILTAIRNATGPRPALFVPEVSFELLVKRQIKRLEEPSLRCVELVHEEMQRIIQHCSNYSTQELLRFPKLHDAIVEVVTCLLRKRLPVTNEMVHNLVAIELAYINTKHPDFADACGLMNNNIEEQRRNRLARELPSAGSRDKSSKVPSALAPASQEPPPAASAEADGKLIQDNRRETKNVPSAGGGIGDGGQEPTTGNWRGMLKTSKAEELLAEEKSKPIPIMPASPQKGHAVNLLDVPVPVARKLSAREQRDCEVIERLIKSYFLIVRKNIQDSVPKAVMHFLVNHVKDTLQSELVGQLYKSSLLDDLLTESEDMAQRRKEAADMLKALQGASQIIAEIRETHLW

O=C1C=C(NCc2cccc(Cl)c2)C(=O)c2ccccc21
> 100 µM: CC50 at 24 h [18]
active: inhibition [4] | inhibition [5] | Activity (HT-22 [6]) | Activity (HT-22 [9]) | Activity (HT-22 [10]) | Activity (HT-22 [16]) | Activity (HT-22 [21])
> 3230: selectivity ratio [19]
31 nM: PD50 (HT-22 [20])
inactive: Activity (HT-22 [7]) | Activity (HT-22 [8]) | Activity (HT-22 [11]) | Activity (HT-22 [12]) | Activity (HT-22 [13]) | Activity (HT-22 [14]) | Activity [15]
Non-toxic: Activity (Mus musculus [1]) | Activity (Mus musculus [2]) | Activity (Mus musculus [3]) | Activity (Mus musculus [22])
>10: Ratio IC50 (HT-22 [17])
